Assay results pooled from the literature.
Protocols differ between the studies behind these lines.
Target: Myosin-IIIa (MYO3A, Homo sapiens, UniProt Q8NEV4)

| Compound | read-out | method | tested at | remaining binding [%] |
| --- | --- | --- | --- | --- |
| C[C@@H](c1ccc(-n2cnc3c(N)ncnc32)cc1)N1CCc2nn(C)c(Cc3ccccc3)c2C1=O | binding | competition with immobilised ligand | 0.1 µM | 97 |
| O=C(O)c1cc(-c2ccc(C3CCNCC3)cc2)c2ccc(-c3ccc(C(F)(F)F)cc3)cc2c1 | binding | competition with immobilised ligand | 1 µM | 100 |
| COc1cnc(Nc2cccc(S(N)(=O)=O)c2)nc1N1CCN(c2ccccc2)C(=O)C1 | binding | competition with immobilised ligand | 1 µM | 100 |
| Cc1cnn2ncc(-c3ccnc(N(C)C)n3)c2c1 | binding | – | 1 µM | 100 |
| O=C(NS(=O)(=O)c1ccc(NCC2CCOCC2)c([N+](=O)[O-])c1)c1ccc(N2CCN(Cc3ccc(C(F)(F)F)cc3-c3ccc(Cl)cc3)CC2)cc1Oc1cnc2[nH]ccc2c1 | cell-free assay | competition with immobilised ligand | 1 µM | 85 |
| CN(CCCC(F)(F)F)c1nccc(-c2cnn3ncccc23)n1 | binding | – | 1 µM | 78 |
| O=C(Nc1c[nH]nc1C(=O)NC1CCNCC1)c1cc(F)cc(F)c1 | binding | competition with immobilised ligand | 1 µM | 94 |
| F[C@@H]1CCN(c2nccc(-c3cnn4ncccc34)n2)C1 | binding | – | 1 µM | 93 |
| c1cncc(-c2cccc(Nc3nccc(NC4CCCCC4)n3)c2)c1 | binding | competition with immobilised ligand | 10 µM | 99 |
| N[C@@H]1CCN(c2nccc(-c3cnn4ncccc34)n2)C1 | binding | – | 1 µM | 100 |
| O=C(c1ccc(Nc2nccc(-c3cc4ccccc4s3)n2)cc1)N1CCC(N2CCCC2)CC1 | binding | competition with immobilised ligand | 1 µM | 100 |
| CCN1CCN(Cc2ccc(C(=O)Nc3ccc(C)c(Oc4ccc5c(c4)CC(=O)N5)c3)cc2C(F)(F)F)CC1 | binding | competition with immobilised ligand | 1 µM | 100 |
| COc1cnc(Nc2cccc(S(N)(=O)=O)c2)nc1N1CCN(c2ccccc2)CC1 | binding | competition with immobilised ligand | 1 µM | 100 |
| C[C@@H]1CN(c2cc(-c3nn(C)c4ccc(OC5(C)CC5)cc34)ncn2)C[C@H](C)O1 | cell-free assay | competition with immobilised ligand | 1 µM | 100 |
| CN(c1nccc(-c2cnn3ncccc23)n1)C1CC1 | binding | – | 1 µM | 77 |
| CCC(=O)N[C@H]1CC[C@@H](C(=O)N(C)c2ccc(-c3nc4ccccc4o3)cc2)C1 | cell-free assay | competition with immobilised ligand | 1 µM | 100 |
| O=C(NCCCN1CCOCC1)c1ccc(Nc2ncc(Cl)c(-c3ccc(Cl)s3)n2)cc1 | binding | competition with immobilised ligand | 1 µM | 95 |
| CCC(=N\O)/C(C)=C/c1ccc(F)cc1 | cell-free assay | competition with immobilised ligand | 1 µM | 100 |
| O=C(c1ccc(Nc2ncc(Cl)c(-c3cc4ccccc4s3)n2)cc1)N1CCC(N2CCCC2)CC1 | binding | competition with immobilised ligand | 1 µM | 91 |
| CN(C(=O)c1ccccc1)c1cc(N(C)c2ccc3c(c2)CCc2ccc(C(=O)NCCN4CCOCC4)cc2C3=O)ccc1F | cell-free assay | competition with immobilised ligand | 1 µM | 91 |
| COc1ccnn2ncc(-c3ccnc(N(C)C)n3)c12 | binding | – | 1 µM | 96 |
